Screening results: PubChem, several laboratories
APOBEC3G inh: APOBEC3G (human) deaminase inhibition | 0.28% of 330,000 active | recombinant A3G, ssDNA deamination FAM/TAMRA fluorescence | Q9HC16 | inhibition, % at 20 µM;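 active means inhibition of at least 40% at 20 µM, with no more than 30% in the related APOBEC3A deaminase screen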
Target sequence (Q9HC16 whole entry, looked up): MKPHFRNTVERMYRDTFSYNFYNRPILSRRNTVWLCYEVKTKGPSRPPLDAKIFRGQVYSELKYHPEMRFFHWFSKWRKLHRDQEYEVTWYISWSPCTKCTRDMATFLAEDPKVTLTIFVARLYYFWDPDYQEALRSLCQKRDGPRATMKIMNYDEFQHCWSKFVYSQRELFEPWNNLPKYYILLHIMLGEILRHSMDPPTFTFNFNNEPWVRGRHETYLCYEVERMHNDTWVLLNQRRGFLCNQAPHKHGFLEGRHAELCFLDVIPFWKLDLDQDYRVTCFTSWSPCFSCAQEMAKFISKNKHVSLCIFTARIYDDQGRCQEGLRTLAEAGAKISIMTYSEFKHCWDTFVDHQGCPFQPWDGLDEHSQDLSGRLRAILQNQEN
Keap1 Nrf2 FP: Keap1-Nrf2 (human) interaction inhibition. inhibition, % at 9.4 µM. Q14145. 0.15% of 340,000 active. Keap1 Kelch-Nrf2 peptide fluorescence polarization, 1536-well; in the data active means inhibition above about 12%; inconclusive means no clear call, values can overlap the other calls; inactive means below about 7.3%;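 further: human Keap1 Kelch domain with fluorescein labeled Nrf2 9mer peptide probe; higher means more block of Keap1 binding to Nrf2 peptide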
CAL PDZ FP-1: CAL PDZ (human) peptide binding inhibition. purified CAL PDZ, TMR-peptide fluorescence polarization, 1 h. Q9HD26. AID 602252. 0.92% of 300,000 active. inhibition, % at 24.9 µM;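 active means mean inhibition of at least 30% with at least half of replicates also reaching 30%; inconclusive means no clear call, values can overlap the other calls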
CAL PDZ FP-2: human CAL PDZ-peptide interaction inhibition; inhibition, % at 20 µM; AID 504414; purified CAL PDZ, TMR-peptide fluorescence polarization, 1 h; 0.02% of 330,000 active; Q9HD26;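 active means highest replicate inhibition of at least 40%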
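Material: tagged CAL PDZ domain; buffer or medium: 25 mM sodium phosphate pH 7.4, 150 mM NaCl, TCEP, IgG, Thesit; compound dosing: single point, 20 µM; schedule: 1 h incubation at room temperature before polarization reading; measured by: FP readout, S and P plane fluorescence; read-out basis: percent inhibition from loss of millipolarization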
LANA DNA inh: KSHV C-LANA DNA binding inhibition; MBP-C-LANA/FAM-LBS DNA binding, fluorescence polarization; inhibition, % at 9 µM; 0.078% of 340,000 active; AID 504423;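 active means highest replicate inhibition at or above 60% at 9 µM, even if other replicates fall short; inactive means all replicates below 60% inhibition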
A3A deaminase: blocks human APOBEC3A ssDNA deamination; P31941; inhibition, % at 20 µM; recombinant A3A, FAM/TAMRA ssDNA deamination fluorescence; 0.41% of 330,000 active;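 active means at least 40% inhibition at 20 µM here, with at most 30% in a related deaminase screen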
Target sequence (P31941 whole entry, looked up): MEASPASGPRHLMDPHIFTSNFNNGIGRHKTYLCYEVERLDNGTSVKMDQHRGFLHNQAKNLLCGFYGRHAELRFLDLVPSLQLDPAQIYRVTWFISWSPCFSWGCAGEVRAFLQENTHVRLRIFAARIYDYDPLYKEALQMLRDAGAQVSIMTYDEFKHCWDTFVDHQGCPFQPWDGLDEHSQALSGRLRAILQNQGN
Of the large screens only hits and unclear results are named; the others gave an inactive call. An excerpt weighted towards active compounds, which were near 1.7% of everything screened.

CC(C)(C)N(Cc1nc(-c2ccccc2)no1)C(=O)c1ccc2c(c1)OCO2	CAL PDZ FP-1 65.1
C=Cc1c(C)c2cc3[nH]c(cc4nc(cc5nc(cc1[nH]2)C(C)=C5CCC(=O)O)C(CCC(=O)O)=C4C)c(C)c3C=C	LANA DNA inh 64.5
CCOC(=O)C1(CCCc2ccccc2)CCN(Cc2cnn(C)c2)CC1	CAL PDZ FP-1 75.1
CCOc1c(Br)cc(C(=O)N2CCCN(C)CC2)cc1OC	none
CCOC(=O)C1CCCN(S(=O)(=O)c2ccc(Cl)nc2)C1 (centres undefined)	CAL PDZ FP-1 46.5
CC(C)=CC(=O)Nc1cccc(S(=O)(=O)NC2=NCCCCC2)c1	CAL PDZ FP-1 47.1
COc1ccc(C(C)=O)cc1COC(=O)c1cc(=O)c2ccccc2o1	none
COc1ccc2oc(C(=O)Nc3cccc(S(=O)(=O)N4CCOCC4)c3)c(C)c2c1	none
CC(/C=C1\SC(=S)N(CCC(=O)Nc2cccc(C(=O)O)c2)C1=O)=C\c1ccccc1	none
Cc1cccc(/C(N)=N/OC(=O)c2cccs2)c1	CAL PDZ FP-1 53.1
CC(C)N(Cc1ccccc1)C(=O)COC(=O)c1cnc(Cl)c(Cl)c1	CAL PDZ FP-1 42.3
O=C1C(=Cc2ccc(Br)o2)C(=O)c2ccccc21	Keap1 Nrf2 FP inconclusive, LANA DNA inh 105.5 (no result: APOBEC3G inh, A3A deaminase)
Cc1sc2nc(SCC(=O)Nc3ccc(S(N)(=O)=O)cc3)[nH]c(=O)c2c1C	CAL PDZ FP-1 43.5
Fc1ccc(C(CCNCc2cccs2)c2ccco2)cc1 (centres undefined)	CAL PDZ FP-1 55.6
NC(=O)NC(CC(=O)NNC(=O)c1ccccn1)c1ccccc1Cl (centres undefined)	CAL PDZ FP-1 108.9
CCOCC(=O)Nc1cccc(OC)c1	CAL PDZ FP-1 66.4
CC1CCCCC1NS(=O)(=O)CCNC(=O)c1ccccc1 (centres undefined)	CAL PDZ FP-1 34.9
Cc1c(NC(=O)CN2C(=O)c3ccccc3C2=O)c(=O)n(-c2ccccc2)n1C	none
COc1ccc(NS(=O)(=O)c2ccc3c(c2)NC(=O)CC(=O)N3)cc1OC	none
O=C(c1cccs1)N1CCN(S(=O)(=O)c2cccs2)CC1	none
Cc1c(NC(=O)COc2ccccc2Cl)c(=O)n(-c2ccccc2)n1C	CAL PDZ FP-1 41.5
COc1cc(C(=O)N2CCN(S(=O)(=O)c3cccs3)CC2)cc(OC)c1C	CAL PDZ FP-1 57.8
COc1cccc(C(=O)CC(C#N)c2ccc(F)cc2)c1 (centres undefined)	none
CC1CCN(C(=O)CN2C(=O)NC3(CCCCCC3)C2=O)CC1	none (no result: CAL PDZ FP-1)
CN1C(C(=O)NCc2ccc(OC(F)(F)F)cc2)CC2Cn3c(nc4cc(Cl)c(Cl)cc43)C21 (centres undefined)	none
Cc1cccc(C)c1NC(=O)Cn1nnnc1N	CAL PDZ FP-1 65.9
CCc1ccc(C(=O)NNC(=S)Nc2ccc(S(N)(=O)=O)cc2)s1	none
CCC(C)c1ccc(-n2c(=O)c3ccccc3n3c(=S)[nH]nc23)cc1 (centres undefined)	none
C[C@@H]1CCCCCCCCC(=O)OCCN(C(=O)OC(C)(C)C)[C@H](C)CCCCCCCCC(=O)OCCN(C(=O)OC(C)(C)C)[C@H](C)CCCCCCCCC(=O)OCCN1C(=O)OC(C)(C)C	none (no result: Keap1 Nrf2 FP, CAL PDZ FP-1, CAL PDZ FP-2, LANA DNA inh)
O=C(c1cc(COc2c(F)cccc2F)on1)N(Cc1ccccc1)CC1CC1	CAL PDZ FP-1 63.7
Cc1ccc(-c2csc3ncnc(SCC(=O)O)c23)cc1	none
O=C(NCC(Cl)c1ccc2ccccc2c1)c1c(F)cccc1F (centres undefined)	none
Cc1ccc(C)c(NC(=O)COC(=O)c2ccc3c(c2)OCCO3)c1	none
Cc1ccc(C(=O)CSc2nnc(-c3ccccc3N)n2C)cc1	CAL PDZ FP-1 36.8 (no result: CAL PDZ FP-2)
C=CCc1c(Cl)nc(C)nc1NCc1ccccc1	none (no result: CAL PDZ FP-1)
CC(C)(Oc1ccc(Cl)cc1)C(=O)NCc1ccc(S(N)(=O)=O)cc1	CAL PDZ FP-1 77.3
CCOc1ccc(OCCC(=O)OCC(=O)NCCc2ccc(S(N)(=O)=O)cc2)cc1	none
O=C1c2ccsc2SCCN1Cc1ccc(F)cc1	CAL PDZ FP-1 38.6 (no result: CAL PDZ FP-2)
COc1cc(S(=O)(=O)Nc2ccc(C(=O)NCC(=O)O)cc2)ccc1NC(C)=O	CAL PDZ FP-1 68.4
Cc1nnc2sc(SCC(=O)Nc3ccc(Cl)cc3)nn2c1=O	CAL PDZ FP-1 37.5
O=C(Nc1ccc(N2CCCCCC2)cc1)c1cccc(S(=O)(=O)N2CCOCC2)c1	CAL PDZ FP-1 36.3
CCOC(=O)CC1COCCN1C(=O)c1cc(COc2ccc(F)cc2Cl)on1 (centres undefined)	none
CCCCCn1cnnc1SCC(=O)c1c(N)n(C2CC2)c(=O)[nH]c1=O	none
O=C(Nc1ccc(Br)cc1)c1cc([N+](=O)[O-])cc([N+](=O)[O-])c1	none
O=C(c1ccc(-c2ccccc2Cl)s1)N1CCOCC1	none
CCCCC#Cc1ccc(C(=O)NNC(=O)Nc2cc(Cl)cc(Cl)c2)o1	CAL PDZ FP-1 30.2
COc1ccccc1NC(=O)Cn1cnc2c(cnn2-c2ccccc2)c1=O	CAL PDZ FP-1 57.4
C[C@H]1c2cccc(O)c2C(O)=C2C(=O)C3(O)C(O)=C(C(N)=O)C(=O)[C@@H](N(C)C)[C@@H]3[C@@H](O)[C@@H]21 (some centres undefined)	none
O=C(CCCN1C(=O)/C(=C/c2ccco2)SC1=S)Nc1ccccc1C(=O)O	LANA DNA inh 65.5
O=[N+]([O-])c1ccc(S(=O)(=O)NN=Cc2ccc(Cl)c(Cl)c2)cc1	none (no result: APOBEC3G inh, A3A deaminase)
O=C1COc2ccc(N3C(=O)C=CC3=O)cc2N1	APOBEC3G inh 48.7 (no result: Keap1 Nrf2 FP, CAL PDZ FP-1, CAL PDZ FP-2, LANA DNA inh)
Cc1ccc(C)c(N2CCN(S(=O)(=O)c3ccc(-c4ccc(=O)[nH]n4)o3)CC2)c1	CAL PDZ FP-1 44.1
O=C1/C(=C\c2ccco2)SC(=S)N1Cc1ccccc1	none
CC(C)Sc1nnc(CNC(=O)C23CC4CC(CC(C4)C2)C3)n1C1CCCCC1	CAL PDZ FP-1 47.2
Nc1[nH]nc2nc3ccccc3cc12	CAL PDZ FP-1 46.6
COCCCNC(=S)Nc1ccc(C)cc1	none
O=C(O)COc1ccccc1/C=N/NC(=O)Cc1ccccc1	none
O=C(CSCc1cnn(-c2ccccc2)c1-n1cccc1)NCc1cccnc1	LANA DNA inh 79.5
COc1cccc(NC(=O)CN(C)CC(=O)Nc2ccc(Br)cc2)c1	CAL PDZ FP-1 47.2
Cc1cc(CN(C)C(=O)C2CCC(=O)N(CCc3ccccc3)C2)n[nH]1 (centres undefined)	CAL PDZ FP-1 35.3
COc1ccc(/C=C2/SC(=S)N(CCCC(=O)Nc3ccc(O)cc3)C2=O)cc1	CAL PDZ FP-1 46.1
